Experimental data published in ChEMBL document CHEMBL1142436, “Design and synthesis of 4-substituted indolo[3,2-e][1,2,3]triazolo[1,5-a]pyrimidine derivatives with antitumor activity” (2008).

Assays:
Format in all cases: functional
CCRF-CEM = experiment: Growth inhibition of human CCRF-CEM cells after 48 hrs
In short: (§1)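 NCI ~60-line screen. Cells were grown in RPMI 1640 with 5% FBS and 2 mM L-glutamine and plated at 5000–40000 cells/well. After a 24 h preincubation, five drug concentrations from DMSO stocks were added for 48 h at 37 °C. Cells were TCA-fixed, stained with SRB and read at 515 nm. GI50 was taken from time-zero and control absorbances and reported as pGI50.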

K562 = experiment: Growth inhibition of human K562 cells after 48 hrs; settings: K562, 48 h; in short: as §1
[1] = Growth inhibition of human HS578T cells after 48 hrs; settings: Hs-578T; in short: as §1
MDA-MB-435 = experiment: Growth inhibition of human MDA-MB435 cells after 48 hrs; settings: MDA-MB-435, 48 h; in short: as §1
T47D = experiment: Growth inhibition of human T47D cells after 48 hrs
In short: (§2)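 NCI 60-line screen: cells in RPMI 1640 with 5% FBS and 2 mM L-glutamine, plated at 5000–40000 cells/well, grown 24 h (37 °C, 5% CO₂), then exposed to five 10-fold or ½-log dilutions (DMSO stock) for 48 h. Fixed with TCA (final 10% for adherent cells, 16% for suspension cells), then SRB stained with absorbance at 515 nm. GI50 from percentage growth relative to time-zero and control wells.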

A549 = experiment: Growth inhibition of human A549 cells after 48 hrs; settings: A549, 48 h; in short: as §1
HOP-62 = experiment: Growth inhibition of human HOP62 cells after 48 hrs; settings: HOP-62, 48 h; in short: as §1
HOP-92 = experiment: Growth inhibition of human HOP92 cells after 48 hrs; settings: HOP-92, 48 h; in short: as §1
NCI-H226 = experiment: Growth inhibition of human NCI-H226 cells after 48 hrs; settings: NCI-H226, 48 h; in short: as §1
NCI-H23 = experiment: Growth inhibition of human NCI-H23 cells after 48 hrs; in short: as §1
NCI-H322M = experiment: Growth inhibition of human NCI-H322M cells after 48 hrs; in short: as §1
COLO 205 = experiment: Growth inhibition of human COLO205 cells after 48 hrs; settings: COLO 205, 48 h; in short: as §1
HCT-116 = experiment: Growth inhibition of human HCT116 cells after 48 hrs; settings: HCT-116, 48 h; in short: as §1
HCT-15 = experiment: Growth inhibition of human HCT15 cells after 48 hrs; settings: HCT-15, 48 h; in short: as §1
HT-29 = experiment: Growth inhibition of human HT29 cells after 48 hrs; settings: HT-29, 48 h; in short: as §1
SF-295 = experiment: Growth inhibition of human SF295 cells after 48 hrs; settings: SF-295, 48 h; in short: as §1
SF-539 = experiment: Growth inhibition of human SF539 cells after 48 hrs; settings: SF-539, 48 h; in short: as §1
SNB-19 = experiment: Growth inhibition of human SNB19 cells after 48 hrs; settings: SNB-19, 48 h; in short: as §2
SNB-75 = experiment: Growth inhibition of human SNB75 cells after 48 hrs; settings: SNB-75, 48 h; in short: as §2
LOX IMVI = experiment: Growth inhibition of human LOXIMVI cells after 48 hrs; in short: as §1
Malme-3M = experiment: Growth inhibition of human MALME3M cells after 48 hrs; in short: as §1
M14 = experiment: Growth inhibition of human M14 cells after 48 hrs; settings: M14, 48 h; in short: as §1
SK-MEL-2 = experiment: Growth inhibition of human SK-MEL2 cells after 48 hrs; settings: SK-MEL-2, 48 h; in short: as §1
SK-MEL-28 = experiment: Growth inhibition of human SK-MEL28 cells after 48 hrs; settings: SK-MEL-28, 48 h; in short: as §1
SK-MEL-5 = experiment: Growth inhibition of human SK-MEL5 cells after 48 hrs; settings: SK-MEL-5, 48 h; in short: as §1
UACC-62 = experiment: Growth inhibition of human UACC62 cells after 48 hrs; settings: UACC-62, 48 h; in short: as §2
OVCAR-3 = experiment: Growth inhibition of human OVCAR-3 cells after 48 hrs; settings: OVCAR-3, 48 h; in short: as §1
OVCAR-4 = experiment: Growth inhibition of human OVCAR4 cells after 48 hrs; settings: OVCAR-4, 48 h; in short: as §1
OVCAR-8 = experiment: Growth inhibition of human OVCAR8 cells after 48 hrs; settings: OVCAR-8, 48 h; in short: as §1
ACHN = experiment: Growth inhibition of human ACHN cells after 48 hrs; in short: as §1
TK-10 = experiment: Growth inhibition of human TK10 cells after 48 hrs; settings: TK-10, 48 h; in short: as §2
UO-31 = experiment: Growth inhibition of human UO31 cells after 48 hrs; settings: UO-31, 48 h; in short: as §2
[2] = read-out: Log LC50 (the source's name) (converted)

In the case of `Cn1c2ccccc2c2c(=O)n(CCCC(=O)NCCc3c[nH]cn3)c3c(-c4ccccc4)nnn3c21`, the GI50 (CCRF-CEM) is reported as 1.51 µM, the LC50 (CCRF-CEM) is reported as > 50.1 µM and the TGI (CCRF-CEM; read-out: pTGI (converted)) is reported as > 50.1 µM. For the same compound, the GI50 (K562) was 8.91 µM, the LC50 (K562) was > 50.1 µM and the TGI (K562; read-out: pTGI (converted)) was 26.9 µM. For the same compound, the GI50 [1] was 10.5 µM, the LC50 (50% lethal concentration) [1] was 49 µM and the TGI ([1]; read-out: pTGI (converted)) was 22.4 µM. It also gave a GI50 (MDA-MB-435) of 10.2 µM, an LC50 (MDA-MB-435) of 39.8 µM and a TGI (MDA-MB-435; read-out: pTGI (converted)) of 20 µM. The GI50 (T47D) was 10.5 µM, the CC50 (T47D; [2]) was > 50.1 µM and the TGI (T47D; read-out: pTGI (converted)) was 25.1 µM. The GI50 (A549) was 12.9 µM, the CC50 (A549; [2]) was 45.7 µM and the TGI (A549; read-out: pTGI (converted)) was 24 µM. For the same compound, the GI50 (HOP-62) was 7.59 µM, the LC50 (HOP-62) was 37.2 µM and the TGI (HOP-62; read-out: pTGI (converted)) was 17 µM. The GI50 (HOP-92) was 1.35 µM, the LC50 (HOP-92) was 44.7 µM and the TGI (HOP-92; read-out: pTGI (converted)) was 5.5 µM. The GI50 (NCI-H226) was > 50.1 µM, the CC50 (NCI-H226; [2]) was > 50.1 µM and the TGI (NCI-H226; read-out: pTGI) was > 50.1 µM. For the same compound, the TGI (NCI-H23; Homo sapiens, NCI-H23, 48 h, read-out: pTGI (converted)) was 46.8 µM, the CC50 (NCI-H23; [2]) was 13.2 µM and the GI50 (NCI-H322M) was 11 µM. For the same compound, the LC50 (NCI-H322M) was > 50.1 µM, the TGI (NCI-H322M; read-out: pTGI (converted)) was 29.5 µM and the GI50 (COLO 205) was 8.51 µM. The LC50 (COLO 205) was 44.7 µM, the TGI (COLO 205; read-out: pTGI (converted)) was 19.5 µM and the GI50 (HCT-116) was 5.89 µM. It also gave an LC50 (HCT-116) of 32.4 µM, a TGI (HCT-116; read-out: pTGI (converted)) of 13.8 µM and a GI50 (HCT-15) of 14.5 µM. The LC50 (HCT-15) was > 50.1 µM, the TGI (HCT-15; read-out: pTGI) was 43.7 µM and the GI50 (HT-29) was 8.51 µM. The LC50 (concentration killing 50% of cells) (HT-29) was 37.2 µM, the TGI (HT-29; read-out: pTGI (converted)) was 17.8 µM and the GI50 (SF-295) was 9.12 µM. The LC50 (SF-295) was 34.7 µM, the TGI (SF-295; read-out: pTGI (converted)) was 17.8 µM and the GI50 (SF-539) was 9.33 µM. The LC50 (concentration killing 50% of cells) (SF-539) was 31.6 µM, the TGI (SF-539; read-out: pTGI (converted)) was 17.4 µM and the GI50 (SNB-19) was 11.7 µM. For the same compound, the LC50 (SNB-19) was 49 µM, the TGI (SNB-19; read-out: pTGI (converted)) was 24 µM and the GI50 (SNB-75) was 10.5 µM. The LC50 (SNB-75) was 33.1 µM, the TGI (SNB-75; read-out: pTGI (converted)) was 18.6 µM and the GI50 (LOX IMVI) was 11.2 µM. It also gave an LC50 (lethal concentration, 50% cell kill) (LOX IMVI) of 46.8 µM, a TGI (LOX IMVI; read-out: pTGI (converted)) of 22.9 µM and a GI50 (Malme-3M) of 7.59 µM. The LC50 (Malme-3M) was 37.2 µM, the TGI (Malme-3M; read-out: pTGI (converted)) was 16.6 µM and the GI50 (M14) was 12 µM. It also gave an LC50 (M14) of 49 µM, a TGI (M14; read-out: pTGI (converted)) of 24.5 µM and a GI50 (SK-MEL-2) of 10.2 µM. It also gave an LC50 (SK-MEL-2) of 42.7 µM, a TGI (SK-MEL-2; read-out: pTGI (converted)) of 20.9 µM and a GI50 (SK-MEL-28) of 8.91 µM. It also gave an LC50 (SK-MEL-28) of 32.4 µM, a TGI (SK-MEL-28; read-out: pTGI (converted)) of 17 µM and a GI50 (SK-MEL-5) of 9.12 µM. For the same compound, the LC50 (SK-MEL-5) was 32.4 µM, the TGI (SK-MEL-5; read-out: pTGI (converted)) was 17 µM and the GI50 (UACC-62) was 9.77 µM. The LC50 (UACC-62) was 31.6 µM, the TGI (UACC-62; read-out: pTGI (converted)) was 17.8 µM and the GI50 (OVCAR-3) was 8.32 µM. It also gave an LC50 (OVCAR-3) of 31.6 µM, a TGI (OVCAR-3; read-out: pTGI (converted)) of 16.2 µM and a GI50 (OVCAR-4) of 10.2 µM. It also gave an LC50 (OVCAR-4) of 41.7 µM, a TGI (OVCAR-4; read-out: pTGI (converted)) of 20.4 µM and a GI50 (OVCAR-8) of 10 µM. The LC50 (OVCAR-8) was 42.7 µM, the TGI (OVCAR-8; read-out: pTGI (converted)) was 20.9 µM and the GI50 (ACHN) was 9.77 µM. For the same compound, the LC50 (ACHN) was 33.1 µM, the TGI (ACHN; read-out: pTGI (converted)) was 17.8 µM and the GI50 (TK-10) was 4.79 µM. It also gave an LC50 (TK-10) of 26.9 µM, a TGI (TK-10; read-out: pTGI (converted)) of 11.5 µM and a GI50 (UO-31) of 7.41 µM. It also gave an LC50 (UO-31) of 29.5 µM and a TGI (UO-31; read-out: pTGI (converted)) of 14.8 µM.
